In ChEMBL document CHEMBL2086304, “Synthesis and in vitro antimycobacterial and isocitrate lyase inhibition properties of novel 2-methoxy-2'-hydroxybenzanilides, their thioxo analogues and benzoxazoles” (Eur J Med Chem, 2012):
Converted amounts (≈) assume the structure as drawn.

Assays:
Mycobacterium kansasii [1] = experiment: Antimycobacterial activity against isoniazid resistance Mycobacterium kansasii 225/80 after 21 days by micromethod; assay type: functional; settings: 225/80, 504 h
HepG2 = experiment: Cytotoxicity against human HepG2 cells after 24 hrs by CellTiter-96 cell viability assay; assay type: functional, cell-based; settings: HepG2, 24 h
How it was run: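 Hep G2 human hepatic cells (passage 12), 10,000 per well, grown 24 h at 37 °C, 5% CO2 in MEM with 1% glutamine, 10% FBS and 1% nonessential amino acids. Compounds in DMSO at eight increasing concentrations, quadruplicate, 24 h at 37 °C. Kit reagent added, 1.5 h at 37 °C, absorbance 490 nm. IC50 is the concentration reducing viability to 50% of control.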

Mycobacterium kansasii [2] = experiment: Antimycobacterial activity against isoniazid resistance Mycobacterium kansasii 225/80 after 14 days by micromethod; assay type: functional; settings: 225/80, 336 h
[3] = system: Mycobacterium tuberculosis; experiment: Antimycobacterial activity against Mycobacterium tuberculosis 331/88 after 21 days by micromethod; assay type: functional; settings: 331/88, 504 h
How it was run: (§1)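 Inocula: M. tuberculosis My 331/88 at 10^-3 dilution, M. avium My 330/88 at 10^-5, M. kansasii My 235/80 and clinical isolate 6509/96 at 10^-4. Compounds added in DMSO at 1000 down to 0.5 (twofold series). Read at 14 and 21 days, plus 7 days for M. kansasii. MIC taken as lowest concentration inhibiting growth.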

[4] = Selectivity index, ratio of IC50 for human HepG2 cells to MIC for Mycobacterium tuberculosis 331/88 after 14 days; assay type: functional
How it was run: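 Cytotoxicity in Hep G2 cells (passage 12), 10,000 cells/well, in MEM with 10% FBS, 1% glutamine and 1% nonessential amino acids. Cells preincubated 24 h, 37 °C, 5% CO2. Compounds in DMSO at eight concentrations in quadruplicate, 24 h. MTS-type reagent added for 1.5 h, A490 read, IC50 taken at 50% viability. SI = this IC50 over the 14-day M. tuberculosis MIC.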

Mycobacterium avium [5] = experiment: Antimycobacterial activity against isoniazid resistance Mycobacterium avium 330/88 after 21 days by micromethod; assay type: functional; settings: 330/88, 504 h; how it was run: as §1
Mycobacterium kansasii [6] = experiment: Antimycobacterial activity against Mycobacterium kansasii 6509/96 clinical isolate after 14 days by micromethod; assay type: functional; settings: 6509/96, 336 h; how it was run: as §1
Mycobacterium kansasii [7] = experiment: Antimycobacterial activity against isoniazid resistance Mycobacterium kansasii 225/80 after 7 days by micromethod; assay type: functional; settings: 225/80, 168 h
Mycobacterium kansasii [8] = experiment: Antimycobacterial activity against Mycobacterium kansasii 6509/96 clinical isolate after 7 days by micromethod; assay type: functional; settings: 6509/96, 168 h; how it was run: as §1
Mycobacterium avium [9] = experiment: Antimycobacterial activity against isoniazid resistance Mycobacterium avium 330/88 after 14 days by micromethod; assay type: functional; settings: 330/88, 336 h; how it was run: as §1
[10] = system: Mycobacterium tuberculosis; experiment: Antimycobacterial activity against Mycobacterium tuberculosis 331/88 after 14 days by micromethod; assay type: functional; settings: 331/88, 336 h; how it was run: as §1
Mycobacterium kansasii [11] = experiment: Antimycobacterial activity against Mycobacterium kansasii 6509/96 clinical isolate after 21 days by micromethod; assay type: functional; settings: 6509/96, 504 h; how it was run: as §1
[12] = molecular target: T1, Isocitrate lyase (Mycobacterium tuberculosis) (UniProt P9WKK7); experiment: Inhibition of Mycobacterium tuberculosis H37Rv isocitrate lyase expressed in Escherichia coli HB101 at 10 umol/L
T1 sequence (whole entry): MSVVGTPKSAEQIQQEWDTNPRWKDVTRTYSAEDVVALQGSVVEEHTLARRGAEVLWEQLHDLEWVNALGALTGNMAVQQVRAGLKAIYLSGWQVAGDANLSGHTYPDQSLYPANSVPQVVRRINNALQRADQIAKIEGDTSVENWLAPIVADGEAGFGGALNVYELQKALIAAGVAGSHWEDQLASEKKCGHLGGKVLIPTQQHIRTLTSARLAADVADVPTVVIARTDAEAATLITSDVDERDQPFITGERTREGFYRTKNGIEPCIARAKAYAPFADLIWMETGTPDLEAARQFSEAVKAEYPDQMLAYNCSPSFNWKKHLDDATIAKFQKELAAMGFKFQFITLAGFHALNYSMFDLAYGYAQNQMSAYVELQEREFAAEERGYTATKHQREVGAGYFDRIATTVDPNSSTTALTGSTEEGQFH
How it was run: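 Isocitrate lyase assayed per Dixon–Kornberg in 96-well format. Buffer: 50 mmol/L KH2PO4, 4 mmol/L MgCl2, 4 mmol/L phenylhydrazine, 12 mmol/L cysteine, pH 7.0. Glyoxylate phenylhydrazone read at 324 nm. Compounds added in DMSO, with DMSO-alone inhibition subtracted.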

Row | Compound | MIC (Mycobacterium kansasii [1]) | IC50 (HepG2) | MIC (Mycobacterium kansasii [2]) | MIC [3] | Selectivity Index [4] | MIC (Mycobacterium avium [5]) | MIC (Mycobacterium kansasii [6]) | MIC (Mycobacterium kansasii [7]) | MIC (Mycobacterium kansasii [8]) | MIC (Mycobacterium avium [9]) | MIC [10] | MIC (Mycobacterium kansasii [11]) | inhibition [12]
1 | COc1cc(Cl)ccc1C(=O)Nc1cc(Br)ccc1O | 62.5 µM (≈ 22.3 µg/mL) | 5.63 µM | 62.5 µM (≈ 22.3 µg/mL) | 125 µM (≈ 44.6 µg/mL) | 0.05 | 62.5 µM (≈ 22.3 µg/mL) | 62.5 µM (≈ 22.3 µg/mL) | 62.5 µM (≈ 22.3 µg/mL) | 62.5 µM (≈ 22.3 µg/mL) | 62.5 µM (≈ 22.3 µg/mL) | 125 µM (≈ 44.6 µg/mL) | 62.5 µM (≈ 22.3 µg/mL) | 0%
2 | COc1cc(Cl)ccc1C(=S)Nc1cc(C(F)(F)F)ccc1O | 125 µM (≈ 45.2 µg/mL) | 5.74 µM | 62.5 µM (≈ 22.6 µg/mL) | 62.5 µM (≈ 22.6 µg/mL) | 0.18 | 62.5 µM (≈ 22.6 µg/mL) | 62.5 µM (≈ 22.6 µg/mL) | 32 µM (≈ 11.6 µg/mL) | 32 µM (≈ 11.6 µg/mL) | 32 µM (≈ 11.6 µg/mL) | 32 µM (≈ 11.6 µg/mL) | 125 µM (≈ 45.2 µg/mL) | 0%
3 | COc1ccc(Cl)cc1C(=S)Nc1ccc(Br)cc1O | 62.5 µM (≈ 23.3 µg/mL) | 7.6 µM | 32 µM (≈ 11.9 µg/mL) | 32 µM (≈ 11.9 µg/mL) | 0.24 | 125 µM (≈ 46.6 µg/mL) | 32 µM (≈ 11.9 µg/mL) | 16 µM (≈ 5.96 µg/mL) | 16 µM (≈ 5.96 µg/mL) | 62.5 µM (≈ 23.3 µg/mL) | 32 µM (≈ 11.9 µg/mL) | 32 µM (≈ 11.9 µg/mL) | 7%
4 | COc1ccc(Cl)cc1C(=O)Nc1cc(Cl)c(Cl)cc1O | 125 µM (≈ 43.3 µg/mL) | 2.98 µM | 125 µM (≈ 43.3 µg/mL) | 125 µM (≈ 43.3 µg/mL) | 0.02 | 125 µM (≈ 43.3 µg/mL) | 125 µM (≈ 43.3 µg/mL) | 125 µM (≈ 43.3 µg/mL) | 125 µM (≈ 43.3 µg/mL) | 125 µM (≈ 43.3 µg/mL) | 125 µM (≈ 43.3 µg/mL) | 125 µM (≈ 43.3 µg/mL) | 7%
5 | COc1ccc(Cl)cc1C(=O)Nc1ccc(Br)cc1O | 500 µM (≈ 178 µg/mL) | 7.98 µM | 500 µM (≈ 178 µg/mL) | 8 µM (≈ 2.85 µg/mL) | 2 | 500 µM (≈ 178 µg/mL) | 250 µM (≈ 89.2 µg/mL) | 500 µM (≈ 178 µg/mL) | 250 µM (≈ 89.2 µg/mL) | 500 µM (≈ 178 µg/mL) | 4 µM (≈ 1.43 µg/mL) | 250 µM (≈ 89.2 µg/mL) | 0%
6 | COc1cc(Cl)ccc1C(=S)Nc1cc(Cl)c(Cl)cc1O | 62.5 µM (≈ 22.7 µg/mL) | 3.16 µM | 32 µM (≈ 11.6 µg/mL) | 32 µM (≈ 11.6 µg/mL) | 0.1 | 62.5 µM (≈ 22.7 µg/mL) | 32 µM (≈ 11.6 µg/mL) | 16 µM (≈ 5.8 µg/mL) | 16 µM (≈ 5.8 µg/mL) | 62.5 µM (≈ 22.7 µg/mL) | 32 µM (≈ 11.6 µg/mL) | 62.5 µM (≈ 22.7 µg/mL) | 0%
7 | COc1ccc(Cl)cc1C(=S)Nc1cc(Cl)ccc1O | 16 µM (≈ 5.25 µg/mL) | 8.6 µM | 8 µM (≈ 2.63 µg/mL) | 32 µM (≈ 10.5 µg/mL) | 0.54 | 32 µM (≈ 10.5 µg/mL) | 32 µM (≈ 10.5 µg/mL) | 8 µM (≈ 2.63 µg/mL) | 16 µM (≈ 5.25 µg/mL) | 32 µM (≈ 10.5 µg/mL) | 16 µM (≈ 5.25 µg/mL) | 32 µM (≈ 10.5 µg/mL) | 0%
8 | COc1cc(Cl)ccc1C(=O)Nc1cc(Cl)c(Cl)cc1O | 500 µM (≈ 173 µg/mL) | 11.5 µM | 500 µM (≈ 173 µg/mL) | 500 µM (≈ 173 µg/mL) | 0.02 | > 1000 µM | 250 µM (≈ 86.6 µg/mL) | 500 µM (≈ 173 µg/mL) | 250 µM (≈ 86.6 µg/mL) | > 1000 µM | 500 µM (≈ 173 µg/mL) | 250 µM (≈ 86.6 µg/mL) | 0%
9 | COc1ccc(Cl)cc1C(=O)Nc1cc(C(F)(F)F)ccc1O | 62.5 µM (≈ 21.6 µg/mL) | 15.4 µM | 62.5 µM (≈ 21.6 µg/mL) | 250 µM (≈ 86.4 µg/mL) | 0.06 | 125 µM (≈ 43.2 µg/mL) | 125 µM (≈ 43.2 µg/mL) | 32 µM (≈ 11.1 µg/mL) | 62.5 µM (≈ 21.6 µg/mL) | 62.5 µM (≈ 21.6 µg/mL) | 250 µM (≈ 86.4 µg/mL) | 125 µM (≈ 43.2 µg/mL) | 0%
10 | COc1cc(Cl)ccc1C(=O)Nc1ccc(Cl)cc1O | 125 µM (≈ 39 µg/mL) | 7.34 µM | 62.5 µM (≈ 19.5 µg/mL) | 8 µM (≈ 2.5 µg/mL) | 0.92 | 125 µM (≈ 39 µg/mL) | 62.5 µM (≈ 19.5 µg/mL) | 62.5 µM (≈ 19.5 µg/mL) | 16 µM (≈ 4.99 µg/mL) | 62.5 µM (≈ 19.5 µg/mL) | 8 µM (≈ 2.5 µg/mL) | 62.5 µM (≈ 19.5 µg/mL) | 4%
